Data from paper PMC3032084 (Nature chemical biology, 2009).
“Also recorded” adds a separate entry of the source.

Legend:
PTHR (GFP-N-PTHR) = biological target: T1, PTHR (GFP-N-PTHR) (Homo sapiens, UniProt Q03431); type: binding; settings: for ligand dissociation after washout: GFP fluorescence recovery after rapid removal of ligand; for decrease in GFP emission: saturating concentration (15 μM), hormone binding to receptor
T1 sequence (Q03431 27-593): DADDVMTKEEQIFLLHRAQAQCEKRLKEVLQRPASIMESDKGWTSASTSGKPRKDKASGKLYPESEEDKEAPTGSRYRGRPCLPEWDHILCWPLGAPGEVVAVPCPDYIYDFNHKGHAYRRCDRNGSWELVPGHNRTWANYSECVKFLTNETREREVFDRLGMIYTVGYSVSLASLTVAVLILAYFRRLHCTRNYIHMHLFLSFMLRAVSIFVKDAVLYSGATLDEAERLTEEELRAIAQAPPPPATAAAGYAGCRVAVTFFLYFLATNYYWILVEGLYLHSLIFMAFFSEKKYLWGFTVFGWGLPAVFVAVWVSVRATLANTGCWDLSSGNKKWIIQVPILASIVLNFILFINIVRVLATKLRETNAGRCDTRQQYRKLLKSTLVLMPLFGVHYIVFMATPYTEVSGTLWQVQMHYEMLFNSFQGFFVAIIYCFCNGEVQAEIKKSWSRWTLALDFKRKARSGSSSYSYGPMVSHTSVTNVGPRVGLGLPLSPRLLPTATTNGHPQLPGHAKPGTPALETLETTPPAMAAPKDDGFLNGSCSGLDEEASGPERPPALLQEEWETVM

Rab5-GFP = assay: Co-localization of ligand with Rab5-GFP early endosomes; type: cell-based; settings: Rab5-GFP-transfected cells
Method in brief: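 Live HEK293 cells transfected with Rab5-GFP were imaged at room temperature 48 h post-transfection by spinning-disc confocal microscopy. Cells were washed with HEPES buffer containing 0.1% BSA. TMR-labelled ligand was added and removed by perfusion. Z-stacks were taken at 0.3-μm steps. Co-localization was scored by Pearson's correlation coefficient.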

Gαs-GFP = assay: Live cell confocal co-localization of ligand with Gαs-GFP; type: cell-based; settings: TMR-labeled ligand, after washout
Rab7-GFP = assay: Co-localization of ligand with Rab7-GFP late endosomes; type: cell-based; settings: even after 30 min of incubation
GFP-N-PTHR = assay: Live cell confocal co-localization of ligand with GFP-N-PTHR; type: cell-based; settings: TMR-labeled ligand, after washout
adenylyl cyclases = assay: Co-localization of ligand with BODIPY-Fsk labeled adenylyl cyclases; type: cell-based; settings: cells transiently transfected with PTHR
Method in brief: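 HEK293 cells transiently transfected with PTHR. Cellular adenylyl cyclases labeled with BODIPY-labeled forskolin, which labels all cells. A TMR-labeled test peptide ligand marks only the PTHR-expressing cells. After ligand binding, the distribution of the BODIPY-Fsk signal is compared with the ligand signal (internalized punctae vs diffuse) by live-cell fluorescence imaging.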

[1] = biological target: T2, PTHR co-expressed with DN-Gs (Homo sapiens, UniProt Q03431); assay: Ligand dissociation by FRET with co-expressed dominant-negative Gαs; type: binding; settings: co-expression of DN-Gs
T2 sequence (Q03431 27-593): T1 sequence (Q03431 27-593)

[2] = tested on: early endosomal antigen 1 (EEA-1); assay: Co-localization of ligand with GFP-tagged EEA-1; type: cell-based; settings: data not shown
[3] = biological target: PTHR N-terminally tagged with green fluorescent protein (UniProt Q03431); assay: FRET or BRET
YFP-labeled PTHR = YFP-labeled PTHR (UniProt Q03431); assay: FRET or BRET
[4] = biological target: PTHR variant that lacks the N domain and is tagged extracellularly with GFP; assay: FRET or BRET
PTHR = settings: membranes, ref [6]; cited from earlier work
[5] = tested on: cAMP via PTHR in HEK293 cells; assay: cAMP accumulation/degradation by FRET sensor Epac-CFP/YFP; type: cell-based; settings: PTHrP1–36 100 nM, PTH1–34 text 1−10 nM
PTHR (PTHR-CFP/YFP) = biological target: T3, PTHR (PTHR-CFP/YFP) (Homo sapiens, UniProt Q03431); assay: PTHR activation/deactivation by intramolecular FRET; type: cell-based; settings: PTHR-CFP/YFP FRET after washout
T3 sequence (Q03431 27-462 limits assumed): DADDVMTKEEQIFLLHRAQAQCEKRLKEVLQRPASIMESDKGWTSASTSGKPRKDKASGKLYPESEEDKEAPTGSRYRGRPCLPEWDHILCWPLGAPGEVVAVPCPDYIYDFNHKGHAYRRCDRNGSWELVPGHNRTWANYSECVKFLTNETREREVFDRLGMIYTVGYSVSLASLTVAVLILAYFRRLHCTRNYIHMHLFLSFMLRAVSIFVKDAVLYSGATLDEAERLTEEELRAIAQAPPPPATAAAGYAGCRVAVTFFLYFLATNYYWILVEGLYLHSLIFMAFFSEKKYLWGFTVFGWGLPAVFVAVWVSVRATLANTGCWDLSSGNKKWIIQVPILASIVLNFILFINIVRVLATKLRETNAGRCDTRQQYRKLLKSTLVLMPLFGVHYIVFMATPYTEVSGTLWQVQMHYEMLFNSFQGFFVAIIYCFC

PTH1–34-TMR: PTH ligand tagged at Lys13 with tetramethylrhodamine
ligand dissociation after washout (PTHR (GFP-N-PTHR)): most of the ligand remaining bound to the receptor after washout
decrease in GFP emission (PTHR (GFP-N-PTHR)): ~ 20%
co-localization with Rab5-labeled endosomes (Rab5-GFP): all of the internalized PTH1–34-TMR co-localized with Rab5-labeled endosomes
co-localization with Gαs-GFP (Gαs-GFP): strong co-localization with both GFP-N-PTHR and Gas-GFP; also recorded: persisted over a period of 30 min in endosomes but not at the cell surface
co-localization with Rab7-GFP (Rab7-GFP): No co-localization
co-localization with GFP-N-PTHR (GFP-N-PTHR): strong co-localization with both GFP-N-PTHR and Gas-GFP; also recorded: little or no TMR fluorescence from PTH1–34-TMR was detected at the cell surface; also recorded: remained closely associated during receptor internalization
BODIPY-Fsk (adenylyl cyclase) distribution/co-localization with ligand (adenylyl cyclases): strongly co-localized with the ligand as internalized punctae
effect of DN-Gs on ligand release [1]: no effect
co-localization with EEA-1-GFP [2]: also co-localized with the early endosomal antigen 1 (EEA-1)

PTH(1-34) tagged at Lys13 with tetramethylrhodamine (peptide)
koff, fast step (intercept) [3]: 0.46 s⁻¹
tau fast, dissociation (turn off) [3]: 1.5 s
tau slow, association (switch on) [3]: 1.15 s

Gs-CFP (Gαs/Gβ1/Gγ2-CFP) (from UniProt P63092 1-394; P62873 1-340; P59768 1-71) (complex; other documents disagree on this pair)
tau, PTHR-Gs dissociation (turn off) after washout of PTHrP(1-36) (YFP-labeled PTHR): 48.1 s
tau, PTHR-Gs interaction (switch on) with PTH(1-34) (YFP-labeled PTHR): 0.96 s
tau, PTHR-Gs interaction (switch on) with PTHrP(1-36) (YFP-labeled PTHR): 1.58 s

PTHrP1–36-TMR: TMR-labeled PTHrP1–36
ligand dissociation after washout (PTHR (GFP-N-PTHR)): complete dissociation of the ligand from the receptor
decrease in GFP emission (PTHR (GFP-N-PTHR)): ~ 20%
co-localization with Gαs-GFP (Gαs-GFP): did not co-localize with either GFP-N-PTHR or Gαs-GFP; also recorded: only ligand-containing vesicles are observed
co-localization with GFP-N-PTHR (GFP-N-PTHR): did not co-localize with either GFP-N-PTHR or Gαs-GFP; also recorded: alone is detected as small puntae at internalized sites
BODIPY-Fsk (adenylyl cyclase) distribution/co-localization with ligand (adenylyl cyclases): the labeled forskolin remained diffuse

M-PTH(1-14) labelled with tetramethylrhodamine (peptide)
tau, dissociation (single step) [4]: 15.8 s

^125I-PTH1–34: radioligand of PTH1–34
stability of radioligand binding with GTPγS (PTHR): remains mostly stable in the presence of GTPγS

^125I-PTHrP1–36: radioligand of PTHrP1–36
stability of radioligand binding with GTPγS (PTHR): mostly destabilized by GTPγS

PTH1–84: PTH is represented by PTH1–84
Epac-FRET (cAMP) signal after ligand washout [5]: remained fully stable after washout
persistence of active receptor state after ligand removal (PTHR (PTHR-CFP/YFP)): stable active state that persisted well after removal of ligand
